Experimental data published in ChEMBL document CHEMBL1122987, “Synthesis and central dopaminergic effects of N-(4,6-dimethyl-2-pyridinyl)benzamides” (1985).

Columns and labels:
Mus musculus [1] = organism: Mus musculus; assay: Antipsychotic effect was tested against motility scores in naive mice at a control value of 815; type: functional
Mus musculus [2] = organism: Mus musculus; assay: Antipsychotic effect was tested against motility scores in reserpinized mice at a control value of 11; type: functional
Mus musculus [3] = organism: Mus musculus; assay: Antipsychotic effect was tested against motility scores in reserpinized mice at a control value of 11; toxic; type: functional, organism-based
Mus musculus [4] = organism: Mus musculus; assay: Motility against number of interrupted beams in 1 hour in naive mice by 10 determinations; type: functional
Mus musculus [5] = organism: Mus musculus; assay: Motility against number of interrupted beams in 1 hour in reserpine treated mice by 4 determinations.; type: functional
Mus musculus [6] = organism: Mus musculus; assay: Motility against number of interrupted beams in 1 hr in reserpine & apomorphine treated mice by 10 determinations; type: functional
Outline: (§1)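 Mice reserpinized (10 mg/kg ip), then apomorphine 2 mg/kg ip given 20 h later; benzamide dosed 1 h before apomorphine. Individual photocell beam interruptions recorded for 60 min after apomorphine. Controls received acacia gum aqueous suspension; means ± SEM, Student's t test vs controls.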

Rattus norvegicus [7] = organism: Rattus norvegicus; assay: Compound was evaluated for the homovanillic acid levels of rats corpus striata by 11 determinations; type: functional
Outline: (§2)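 Male Wistar C.F. rats (200 ± 20 g); corpus striatum removed 5 h after dosing, HVA extracted from tissue and measured fluorimetrically, expressed as µg/g. Controls got acacia gum suspension; means ± SEM, Student's t test vs controls.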

Rattus norvegicus [8] = organism: Rattus norvegicus; assay: Compound was evaluated for the homovanillic acid levels of rats limbic system by 7 determinations; type: functional
Outline: (§3)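 Male Wistar C.F. rats (200 ± 20 g); limbic system dissected 5 h post-dose, HVA extracted and determined by fluorimetry (µg/g tissue). Vehicle controls received acacia gum aqueous suspension; means ± SEM, Student's t test.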

Mus musculus [9] = organism: Mus musculus; assay: Motility of the Compound was tested against number of interrupted beams in 1 hour in reserpine treated mice by 8 determinations; type: functional
Mus musculus [10] = organism: Mus musculus; assay: Motility of the Compound was tested against number of interrupted beams in 1 hr in reserpine & apomorphine treated mice by 14 determinations; type: functional; outline: as §1
Mus musculus [11] = organism: Mus musculus; assay: Motility against number of interrupted beams in 1 hour in naive mice by 13 determinations; type: functional
Rattus norvegicus [12] = organism: Rattus norvegicus; assay: Compound Evaluated for the homovanillic acid levels of rats corpus striata by 12 determinations; type: functional; outline: as §2
Rattus norvegicus [13] = organism: Rattus norvegicus; assay: Compound Evaluated for the homovanillic acid levels of rats limbic system by 12 determinations; type: functional; outline: as §3
Mus musculus [14] = organism: Mus musculus; assay: Motility against number of interrupted beams in 1 hour in reserpine treated mice by 9 determinations.; type: functional
Mus musculus [15] = organism: Mus musculus; assay: Motility against number of interrupted beams in 1 hr in reserpine & apomorphine treated mice by 21 determinations; type: functional; outline: as §1
Rattus norvegicus [16] = organism: Rattus norvegicus; assay: Compound was evaluated for the homovanillic acid levels of rats corpus striata by 14 determinations; type: functional; outline: as §2
Rattus norvegicus [17] = organism: Rattus norvegicus; assay: Compound was evaluated for the homovanillic acid levels of rats limbic system by 15 determinations; type: functional; outline: as §3
Mus musculus [18] = organism: Mus musculus; assay: Motility against number of interrupted beams in 1 hr in reserpine & apomorphine treated mice by 11 determinations; type: functional; outline: as §1
Rattus norvegicus [19] = organism: Rattus norvegicus; assay: Compound was evaluated for the homovanillic acid levels of rats Corpus striata by 7 determinations; type: functional; outline: as §2
Rattus norvegicus [20] = organism: Rattus norvegicus; assay: Compound was evaluated for the homovanillic acid levels of rats limbic system by 6 determinations; type: functional; outline: as §3
Mus musculus [21] = organism: Mus musculus; assay: Motility against number of interrupted beams in 1 hour in naive mice by 9 determinations; type: functional
Mus musculus [22] = organism: Mus musculus; assay: Motility against number of interrupted beams in 1 hour in reserpine treated mice by 4 determinations; type: functional
Mus musculus [23] = organism: Mus musculus; assay: Motility against number of interrupted beams in 1 hr in reserpine & apomorphine treated mice by 9 determinations; type: functional; outline: as §1
Rattus norvegicus [24] = organism: Rattus norvegicus; assay: Compound was evaluated for the homovanillic acid levels of rats corpus striata by 7 determinations; type: functional; outline: as §2
Mus musculus [25] = organism: Mus musculus; assay: Motility of the Compound was tested against number of interrupted beams in 1 hour in naive mice by 10 determinations; type: functional
Mus musculus [26] = organism: Mus musculus; assay: Motility of the Compound was tested against number of interrupted beams in 1 hr in reserpine & apomorphine treated mice by 12 determinations; type: functional; outline: as §1
Rattus norvegicus [27] = organism: Rattus norvegicus; assay: Compound was evaluated for the homovanillic acid levels of rats limbic system by 8 determinations; type: functional; outline: as §3
Mus musculus [28] = organism: Mus musculus; assay: Motility against number of interrupted beams in 1 hour in reserpine treated mice by 13 determinations; type: functional
Rattus norvegicus [29] = organism: Rattus norvegicus; assay: Compound was evaluated for the homovanillic acid levels of rats corpus striata by 18 determinations; type: functional; outline: as §2
Rattus norvegicus [30] = organism: Rattus norvegicus; assay: Compound was evaluated for the homovanillic acid levels of rats limbic system by 17 determinations; type: functional; outline: as §3
Mus musculus [31] = organism: Mus musculus; assay: Motility against number of interrupted beams in 1 hour in naive mice by 15 determinations; type: functional

Row | Compound | Motility (Mus musculus [1]) | Motility (Mus musculus [2]) | also measured
1 | CCOc1ccc(C(=O)Nc2cc(C)cc(C)n2)cc1 | 552 | 4 | 
2 | Cc1cc(C)nc(N(C)C(=O)c2ccccc2)c1 | 796 |  | Motility (Mus musculus [3]): Toxic
3 | Cc1cc(C)nc(NC(=O)c2cccc([N+](=O)[O-])c2)c1 | 634 | 15 | 
4 | Cc1cc(C)nc(NC(=O)c2cccc(C(F)(F)F)c2)c1 | 661 | 4 | 
5 | Cc1cc(C)nc(NC(=O)c2ccc([N+](=O)[O-])cc2)c1 | 746 | 0 | 
6 | COc1cccc(C(=O)Nc2cc(C)cc(C)n2)c1 | 822 | 0 | 
7 | CCN(C(=O)c1ccc(F)cc1)c1cc(C)cc(C)n1 | 965 | 29 | 
8 | Cc1cc(C)nc(NC(=O)c2ccccc2Cl)c1 | 875 | 4 | 
9 | COc1ccc(Cl)cc1C(=O)Nc1cc(C)cc(C)n1 | 748 | 19 | 
10 | COc1ccccc1C(=O)Nc1cc(C)cc(C)n1 | 646 | 7 | 
11 | Cc1cc(C)nc(NC(=O)c2ccc(N)cc2)c1 | 337 | 9 | Motility (Mus musculus [4]): 439; Motility (Mus musculus [5]): 0; Motility (Mus musculus [6]): 385; HVA level (Rattus norvegicus [7]): 0.308 µg/g; HVA level (Rattus norvegicus [8]): 0.268 µg/g
12 | Cc1cc(C)nc(NC(=O)c2ccccc2)c1 | 450 | 83 | Motility (Mus musculus [9]): 85.1; Motility (Mus musculus [10]): 642; Motility (Mus musculus [11]): 427; HVA level (Rattus norvegicus [12]): 0.504 µg/g; HVA level (Rattus norvegicus [13]): 0.297 µg/g
13 | CCN(C(=O)c1ccccc1)c1cc(C)cc(C)n1 | 914 | 31 | 
14 | CCS(=O)(=O)c1ccc(OC)c(C(=O)Nc2cc(C)cc(C)n2)c1 | 841 | 16 | 
15 | Cc1cc(C)nc(NC(=O)c2cccc(N)c2)c1 | 652 | 4 | 
16 | CC(=O)Nc1ccc(C(=O)Nc2cc(C)cc(C)n2)cc1 | 522 | 12 | 

Row | Compound | Motility (Mus musculus [1]) | Motility (Mus musculus [2]) | also measured
17 | Cc1cc(C)nc(NC(=O)c2ccc(Cl)cc2)c1 | 630 | 72 | Motility (Mus musculus [4]): 619; Motility (Mus musculus [14]): 73.4; Motility (Mus musculus [15]): 577; HVA level (Rattus norvegicus [16]): 0.644 µg/g; HVA level (Rattus norvegicus [17]): 0.355 µg/g
18 | CCN1CCCC1CNC(=O)c1cc(S(=O)(=O)CC)ccc1OC (stereo unspecified) [SULTOPRIDE] |  |  | Motility (Mus musculus [4]): 135; Motility (Mus musculus [18]): 152; HVA level (Rattus norvegicus [19]): 1.898 µg/g; HVA level (Rattus norvegicus [20]): 0.493 µg/g
19 | Cc1cccc(C(=O)Nc2cc(C)cc(C)n2)c1 | 505 | 0 | 
20 | Cc1cc(C)nc(NC(=O)c2ccc(F)cc2)c1 | 291 | 113 | Motility (Mus musculus [21]): 299; Motility (Mus musculus [22]): 118.2; Motility (Mus musculus [23]): 491; HVA level (Rattus norvegicus [24]): 0.667 µg/g; HVA level (Rattus norvegicus [8]): 0.194 µg/g
21 | CSc1ccc(C(=O)Nc2cc(C)cc(C)n2)cc1 | 770 | 0 | 
22 | CCN(CC)CCNC(=O)c1cc(Cl)c(N)cc1OC [METOCLOPRAMIDE] |  |  | Motility (Mus musculus [25]): 126; Motility (Mus musculus [26]): 63; HVA level (Rattus norvegicus [24]): 2.531 µg/g; HVA level (Rattus norvegicus [27]): 0.618 µg/g
23 | CC(=O)Nc1cccc(C(=O)Nc2cc(C)cc(C)n2)c1 | 777 | 8 | 
24 | COc1ccc(C(=O)Nc2cc(C)cc(C)n2)cc1 | 456 | 0 | 
25 | CCCN(C(=O)c1ccccc1)c1cc(C)cc(C)n1 | 780 | 8 | 
26 | Cc1cc(C)nc(NC(=O)c2cccc(Cl)c2)c1 | 617 | 52 | Motility (Mus musculus [28]): 41.2; Motility (Mus musculus [18]): 727; HVA level (Rattus norvegicus [29]): 0.396 µg/g; HVA level (Rattus norvegicus [30]): 0.141 µg/g; Motility (Mus musculus [31]): 577
27 | CCN(C(=O)c1cccc(Cl)c1)c1cc(C)cc(C)n1 | 941 | 21 | 
28 | COc1ccc(S(C)(=O)=O)cc1C(=O)Nc1cc(C)cc(C)n1 | 755 | 2 | 
29 | Cc1cc(C)nc(NC(=O)c2ccc(Br)cc2)c1 | 797 | 0 | 
30 | Cc1cc(C)nc(NC(=O)c2cccc(Br)c2)c1 | 826 | 21 | 
31 | Cc1cc(C)nc(NC(=O)c2ccccc2O)c1 | 747 | 0 | 
